The subject of one data set is Mus musculus. The data set can be described thus: Inhibition of L687,414-induced hyperactivity in mouse at 1 mg/kg, ip dosed before test. Type of data set: functional.
The nature of data set [1]: Stability in pH 7 buffer at 1 mg assessed as compound hydrolysis after several days at room temperature by LC/MS analysis. In kind it is physicochemical.
The test system of a further data set is MDR1 (P-gp). The data set is described as follows: Efflux ratio in MDCK2-MDR1 cells at 1 uM incubated for 1 hr by LC-MS/MS method. In kind it is ADME, cell-based, Canis lupus familiaris. The following applies: dog, MDCK-MDR1. In outline: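 MDCK II cells transfected with MDR1 (human P-gp, lowered canine P-gp) seeded on transwell inserts at 300,000 cells/cm2, media changed day 2, assayed day 4 or 5. Dosed apical or basolateral at 1 µM final (1 mM DMSO stock, 0.1% DMSO) in HBSS + glucose, duplicate, 37 °C for 1 h. Receiver and donor sampled, LC-MS/MS with buspirone internal standard; Papp from ΔQ/Δt·1/(A·C0).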

Data set [2] is described as follows: Unbound intrinsic clearance in human liver microsomes at 0.5 uM incubated for 4 hrs by equilibrium dialysis and LC-MS/MS method. Type of data set: ADME, microsome.
Data set [3] addresses T1, Sodium- and chloride-dependent glycine transporter 1 (Homo sapiens, UniProt P48067).
T1 sequence (P48067 whole entry): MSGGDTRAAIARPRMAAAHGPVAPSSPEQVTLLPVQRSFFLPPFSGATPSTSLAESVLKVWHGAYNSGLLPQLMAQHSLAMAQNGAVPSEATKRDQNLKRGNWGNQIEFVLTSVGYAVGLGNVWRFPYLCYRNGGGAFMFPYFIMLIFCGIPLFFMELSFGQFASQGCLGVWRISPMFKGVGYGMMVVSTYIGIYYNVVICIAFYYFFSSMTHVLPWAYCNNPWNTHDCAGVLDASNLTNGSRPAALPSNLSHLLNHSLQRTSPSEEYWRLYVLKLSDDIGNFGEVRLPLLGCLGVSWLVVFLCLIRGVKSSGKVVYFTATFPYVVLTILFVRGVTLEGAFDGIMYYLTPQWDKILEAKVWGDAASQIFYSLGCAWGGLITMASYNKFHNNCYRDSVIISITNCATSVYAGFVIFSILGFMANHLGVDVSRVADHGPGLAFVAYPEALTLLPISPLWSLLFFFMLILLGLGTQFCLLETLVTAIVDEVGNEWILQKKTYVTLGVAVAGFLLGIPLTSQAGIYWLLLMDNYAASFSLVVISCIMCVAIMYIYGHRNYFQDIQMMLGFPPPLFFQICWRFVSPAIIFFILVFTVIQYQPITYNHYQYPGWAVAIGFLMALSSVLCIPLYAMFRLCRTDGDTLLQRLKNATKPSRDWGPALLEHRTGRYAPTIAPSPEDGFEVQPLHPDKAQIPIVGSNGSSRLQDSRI
The data set can be described thus: Inhibition of [3H]N-Methyl-SSR504734 binding to human recombinant GlyT1c expressed in CHO cell membranes incubated for 1 hr by liquid scintillation spectrometry.

For data set [4], the system named is Salmonella typhimurium. The data set can be described thus: Genotoxicity in Salmonella typhimurium TA100 assessed as induction of mutagenicity by measuring revertant colonies at 0.3 to 1000 ug/well incubated for 48 hrs in presence of liver S9 fraction by mini Ames test. The following applies: salmonella enterica subsp. enterica serovar typhimurium, s9, 48 h. Type of data set: toxicity, organism-based. (In general: The Ames test uses bacterial strains that need an amino acid and regain growth without it when mutated back.)

The subject of data set [5] is Salmonella typhimurium. The data set can be described thus: Genotoxicity in Salmonella typhimurium TA98 assessed as induction of mutagenicity by measuring revertant colonies at 0.3 to 1000 ug/well incubated for 48 hrs in presence of liver S9 fraction by mini Ames test. In kind it is toxicity, organism-based. Conditions: salmonella enterica subsp. enterica serovar typhimurium, s9, 48 h.

A short description of data set [6]: Unbound intrinsic clearance in rat liver microsomes at 0.5 uM incubated for 4 hrs by equilibrium dialysis and LC-MS/MS method. In kind it is ADME, microsome.
Data set [7] can be described thus: Ratio of free drug level in brain to plasma in rat. In kind it is ADME. Conditions: read-out: BPR.

Broadly, the inhibition in vivo is the relative decrease from the control value, in per cent. A high value points to a strong effect. On to `Cn1cnc(S(=O)(=O)N2C[C@H](Nc3ccc(F)c(OC(F)(F)F)c3)[C@@H](c3ccc(F)cc3)C2)c1`, for which testing at 1 mg/kg in the data set with Mus musculus gave an inhibition in vivo of 100%.
On to `Cn1cnc(S(=O)(=O)N2C[C@H]([C@@H]3CCCO3)[C@@H](Nc3cccc(OC(F)(F)F)c3)C2)c1`, for which, in [1], the Stability entry is given as “Stable”.
For orientation: efflux ratio means a quotient of directional permeabilities that is used to spot active efflux. In general, Ki refers to a dissociation constant, usually derived from enzyme kinetics or from competition with a known ligand. On to `Cn1cnc(S(=O)(=O)N2CC(Nc3ccccc3)C(c3ccccc3)C2)c1` (racemic), for which, in the data set on MDR1 (P-gp), the efflux ratio at 1 h, 1 µM is 0.9. In addition, the CL free in [2] came out at 250 mL/min/kg; in [6] it was 950 mL/min/kg. In data set [3], the Ki is 199 nM. Moreover, the Activity entry in the data set on Salmonella typhimurium [4] and with Salmonella typhimurium [5] was “Non-Toxic” throughout.
Take `Cn1cnc(S(=O)(=O)N2CC(Nc3cccc(C(F)(F)F)c3)C(c3ccccc3)C2)c1` (racemic): the Ki in [3] was found to be 8 nM. Also, the Activity result in the data set with Salmonella typhimurium [4] and with Salmonella typhimurium [5] was “Non-Toxic” throughout.
`Cn1cnc(S(=O)(=O)N2CC(Nc3cncc(C(F)(F)F)c3)C(c3ccc(F)cc3)C2)c1` (racemic): the Activity entry with Salmonella typhimurium [4] and in the data set with Salmonella typhimurium [5] was “Non-Toxic” each time.
On to `Cc1cccc(NC2CN(S(=O)(=O)c3cn(C)cn3)CC2c2ccccc2)c1` (racemic), for which the efflux ratio at 1 h, 1 µM in the data set with MDR1 (P-gp) is 0.9. The CL free is 817 mL/min/kg in [2] and 1980 mL/min/kg in data set [6]. In addition, the Kp uu in data set [7] turned out to be 0.6. Moreover, the Ki in data set [3] is 17 to 18 nM. The Activity entry in the data set on Salmonella typhimurium [4] and in the data set with Salmonella typhimurium [5] was “Non-Toxic” throughout.
As for `Cn1cnc(S(=O)(=O)N2CC(Nc3cccc(Cl)c3)C(c3ccc(F)cc3)C2)c1` (racemic), the efflux ratio at 1 h, 1 µM in the data set on MDR1 (P-gp) came to 1.1. In addition, the results for the CL free in data set [2] and in data set [6] were 3380 mL/min/kg and 5830 mL/min/kg, respectively. Also, in data set [7], the Kp uu came out at 1.7. For the same molecule, the Ki in [3] was determined as 3 nM. Besides, the Activity entry with Salmonella typhimurium [4] and in the data set with Salmonella typhimurium [5] was “Non-Toxic” throughout.
Take `Cn1cnc(S(=O)(=O)N2CC(Nc3cccc(C(F)(F)F)c3)C(c3cccnc3)C2)c1` (racemic): the Activity entry in the data set with Salmonella typhimurium [4] and with Salmonella typhimurium [5] was “Non-Toxic” throughout.
For the molecule `Cn1cnc(S(=O)(=O)N2CC(Nc3cccc(Cl)c3)C(c3cccc(F)c3)C2)c1` (racemic), in the data set on MDR1 (P-gp), the efflux ratio at 1 h, 1 µM stood at 1. The results for the CL free in data set [2] and in [6] were 1450 mL/min/kg and 4430 mL/min/kg, respectively. Further, the Ki in [3] stood at 42 nM. Besides, the Activity result in the data set on Salmonella typhimurium [4] and in the data set with Salmonella typhimurium [5] was “Non-Toxic” throughout.

The values above are taken from ChEMBL document CHEMBL4145640, “De Novo Design, Synthesis, and Biological Evaluation of 3,4-Disubstituted Pyrrolidine Sulfonamides as Potent and Selective Glycine Transporter 1 Competitive Inhibitors” (J Med Chem, 2018).
